Reference: ChEMBL document CHEMBL4017487, “Design and Synthesis of γ- and δ-Lactam M1 Positive Allosteric Modulators (PAMs): Convulsion and Cholinergic Toxicity of an M1-Selective PAM with Weak Agonist Activity” (J Med Chem, 2017)
pEC50: −log10 of the molar value. The source made the active and inactive calls. The rule behind the calls is not given here.

What was measured:
[1] = target: T1, Muscarinic acetylcholine receptor M1 (Homo sapiens, UniProt P11229); assay: Activity at human muscarinic acetylcholine receptor M1 expressed in CHO cells assessed as increase in acetylcholine-induced beta-arrestin recruitment; format: cell-based
T1 sequence (P11229 whole entry): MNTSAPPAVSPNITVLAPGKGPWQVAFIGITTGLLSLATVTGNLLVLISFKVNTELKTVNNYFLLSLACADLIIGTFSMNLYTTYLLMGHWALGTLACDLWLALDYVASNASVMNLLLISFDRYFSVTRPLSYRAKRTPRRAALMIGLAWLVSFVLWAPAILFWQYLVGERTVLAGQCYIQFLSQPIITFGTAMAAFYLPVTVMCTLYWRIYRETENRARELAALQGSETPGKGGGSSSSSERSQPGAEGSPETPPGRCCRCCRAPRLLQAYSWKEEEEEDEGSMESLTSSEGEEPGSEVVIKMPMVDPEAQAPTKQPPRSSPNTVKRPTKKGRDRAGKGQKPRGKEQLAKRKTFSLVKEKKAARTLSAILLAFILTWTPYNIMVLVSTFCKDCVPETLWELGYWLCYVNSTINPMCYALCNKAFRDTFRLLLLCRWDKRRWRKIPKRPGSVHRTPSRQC

Canis familiaris = assay: Unbound AUC (0 to 24 hrs) in dog plasma at 5 mg/kg, po administered as single dose using hydroxypropyl cellulose/docusate sodium formulation; format: ADME, organism-based, Canis lupus familiaris; settings: in vivo
Procedure, shortened: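 Dogs given a single oral 5 mg/kg dose as a nanosuspension (hydroxypropyl cellulose SL, 0.05% docusate sodium in purified water), 1/sex. Unbound plasma Cmax and AUC determined, with clinical signs monitored at approximate hours postdose.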

[2] = target: T1, Muscarinic acetylcholine receptor M1; assay: Ratio of intrinsic activity at human muscarinic acetylcholine receptor M1 expressed in CHO cells by beta-arrestin recruitment assay to intrinsic activity at human muscarinic acetylcholine receptor M1 expressed in CHO cells assessed as increase in calcium mobilization; format: ADME, cell-based
[3] = Clearance in dog at 0.1 mg/kg, iv administered as single bolus dose; format: ADME, organism-based, Canis lupus familiaris; settings: in vivo
Plasma = assay: Unbound plasma concentration in amphetamine-induced hyperlocomotion C57BL/6 mouse at 1 mg/kg, sc measured after 1 hr by LC-MS/MS analysis; format: ADME, organism-based; settings: in vivo
Procedure, shortened: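 Satellite group of C57BL/6 mice from the amphetamine-stimulated locomotor study, N = 2/dose at 0.32, 1 and 3.2 mg/kg. Dosed sc as a solution in 10/90 Cremophor/water. Unbound plasma and brain concentrations measured at T = 1 h.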

[4] = Ratio of unbound Cmax in dog brain assessed as convulsions at 15 mg/kg, po administered as single dose to unbound brain concentration for agonist activity at muscarinic acetylcholine receptor M1 in C57BL/6 mouse assessed as required to show 2 fold increase in IP1 accumulation in striatum at 1 to 10 mg/kg, sc; format: organism-based
[5] = target: T1, Muscarinic acetylcholine receptor M1; assay: Agonist activity at human muscarinic acetylcholine receptor M1 expressed in CHO cells assessed as increase in calcium mobilization incubated for 10 mins by Fluo-8-AM dye based FLIPR assay; format: cell-based
Procedure, shortened: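 M1 FLIPR calcium mobilization run in agonist mode (compound added without the EC20 ACh used in PAM mode). Top concentration 10 μM. EC50 values are geometric means of at least three experiments.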

Mus musculus [6] = assay: Reversal of amphetamine-induced hyperlocomotion in C57BL/6 mouse assessed as decrease in total distance traveled at 0.3 to 3.2 mg/kg, sc pretreated for 30 mins followed by amphetamine dosing measured for 90 mins; format: functional, organism-based
Procedure, shortened: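 C57BL/6 mice, D-amphetamine-stimulated locomotor activity. Compound at 0.32, 1 and 3.2 mg/kg sc as a solution in 10/90 Cremophor/water. Plasma and brain exposures from a satellite group (N = 2/dose) at 1 h.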

[7] = target: T1, Muscarinic acetylcholine receptor M1; assay: Ratio of positive allosteric modulation of human muscarinic acetylcholine receptor M1 expressed in CHO cells assessed as increase in acetylcholine-induced calcium mobilization by measuring functional co-operativity with acetylcholine to Kb human muscarinic acetylcholine receptor M1 expressed in CHO cells assessed as increase in calcium mobilization; format: ADME, cell-based
Rattus norvegicus [8] = assay: Cholinergic toxicity in rat at 1 to 5 mg/kg, po administered as single dose; format: organism-based; settings: in vivo
Procedure, shortened: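 Rat single oral dose escalation, 3/sex/dose. 1 and 5 mg/kg as a 0.5% methylcellulose suspension; 15 and 45 mg/kg as a nanosuspension (1.25% w/v hydroxypropyl cellulose SL, 0.05% docusate sodium in water).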

Mus musculus [9] = assay: In vivo agonist activity at muscarinic acetylcholine receptor M1 in C57BL/6 mouse assessed as increase in IP1 accumulation in striatum at 1 to 10 mg/kg, sc measured after 2 hrs; format: organism-based
Procedure, shortened: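 C57BL/6 mice dosed with compound or vehicle, then ex vivo striatal IP1 and free brain concentration (Cb,u) measured. Data points are individual mice.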

[10] = Selectivity ratio of EC50 for human muscarinic acetylcholine receptor M5 expressed in CHO cells to EC50 for human muscarinic acetylcholine receptor M1 expressed in CHO cells; format: ADME, cell-based
Rattus norvegicus [11] = assay: Unbound AUC (0 to 24 hrs) in rat plasma at 1 mg/kg, po administered as single dose; format: ADME, organism-based; settings: in vivo
Procedure, shortened: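 Rats (3/sex/dose) dosed orally once, 1 or 5 mg/kg as a 0.5% methylcellulose suspension.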

[12] = target: T1, Muscarinic acetylcholine receptor M1; assay: Positive allosteric modulation of human muscarinic acetylcholine receptor M1 expressed in CHO cells assessed as increase in acetylcholine-induced beta-arrestin recruitment by measuring functional co-operativity with acetylcholine; format: ADME, cell-based
[13] = target: T1, Muscarinic acetylcholine receptor M1; assay: Positive allosteric modulation of human muscarinic acetylcholine receptor M1 expressed in CHO cells assessed as increase in acetylcholine-induced calcium mobilization by measuring functional co-operativity with acetylcholine preincubated for 10 mins followed by acetylcholine addition by Fluo-8-AM dye based FLIPR assay; format: ADME, cell-based
Procedure, shortened: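 In FLIPR calcium-mobilization data, ACh concentration–response curves with and without test compound were fitted with the Black/Leff operational model. α gives the change in receptor affinity for ACh, and β gives the change in efficacy, the functional cooperativity.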

[14] = target: T2, Muscarinic acetylcholine receptor M5 (Homo sapiens, UniProt P08912); assay: Agonist activity at human muscarinic acetylcholine receptor M5 expressed in CHO cells assessed as increase in calcium mobilization incubated for 10 mins by Fluo-8-AM dye based FLIPR assay; format: cell-based
T2 sequence (P08912 whole entry): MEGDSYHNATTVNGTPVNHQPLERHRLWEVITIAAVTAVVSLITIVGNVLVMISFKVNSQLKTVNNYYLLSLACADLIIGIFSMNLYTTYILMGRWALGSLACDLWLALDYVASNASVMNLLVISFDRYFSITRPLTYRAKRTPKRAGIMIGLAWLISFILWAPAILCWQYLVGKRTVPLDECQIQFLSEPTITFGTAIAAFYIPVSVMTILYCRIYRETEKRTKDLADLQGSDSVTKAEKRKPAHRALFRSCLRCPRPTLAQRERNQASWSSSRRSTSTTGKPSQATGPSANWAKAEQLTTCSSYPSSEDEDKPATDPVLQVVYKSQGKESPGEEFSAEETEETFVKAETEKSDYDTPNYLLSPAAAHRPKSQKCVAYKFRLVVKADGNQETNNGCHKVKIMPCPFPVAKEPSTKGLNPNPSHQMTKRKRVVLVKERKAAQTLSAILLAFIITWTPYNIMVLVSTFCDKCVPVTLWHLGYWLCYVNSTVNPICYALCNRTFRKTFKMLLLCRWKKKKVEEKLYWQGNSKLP
Procedure, shortened: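 Recombinant functional human M2–M5 assays, each run in agonist and PAM modes at concentrations up to 10 μM.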

[15] = Half life in dog at 0.5 mg/kg, po administered as single dose; format: ADME, organism-based, Canis lupus familiaris; settings: in vivo
Procedure, shortened: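 Dog, single oral dose of 0.5 mg/kg as a suspension in 0.5% methylcellulose. Half-life taken after the oral dose.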

Structure (SMILES): Cc1cc2c(cc1Cc1ccc(-c3cocn3)cc1)C(=O)N([C@H]1CCOC[C@@H]1O)C2
- KA [1]: 60 µM
- fAUC (Canis familiaris): 3.37 µM·h
- Ratio [2]: 1.4
- clearance [3]: 1.7 mL/min/kg
- Cp(f) (Plasma): 46 nM
- selectivity ratio [4]: 15
- pEC50 [5]: ≤ 5.30
- Activity (Mus musculus [6]): Active
- Ratio [7]: 70
- Activity (Rattus norvegicus [8]): Non-Toxic
- Activity (Mus musculus [9]): Active
- Ratio EC50 [10]: > 200
- fAUC (Rattus norvegicus [11]): 1.048 µM·h
- log(activity) [12]: 2.9
- log(activity) [13]: 2.3
- pEC50 [14]: < 5.00
- half-life [15]: 7.3 h
